According to publication PMC5667346 (Theranostics, 2017):
Ends that are not written are not given here.

Legend:
[1] = Pharmacokinetic analysis, terminal elimination half-life after i.v. injection; type: in vivo; conditions: male ICR mice, i.v. 500 μg/kg
DLS assay = type: physicochemical; conditions: 2 mg/mL in 10 mM PBS, 20°C
[2] = system: bacterial colony count in CLP-induced septic mice; assay: Bacterial count in peritoneal fluid and blood of CLP-operated mice; type: in vivo, mouse; conditions: 500 μg/kg i.v. 12 h after CLP, count at 24 h after CLP, n=10
In short: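 Polymicrobial sepsis was induced by cecal ligation and puncture (CLP). Mice received the test compound at 500 μg/kg i.v. 12 h after CLP, with untreated CLP mice as comparators. Bacterial loads in peritoneal fluid and blood were determined by counting colonies, with n = 10 per group. Data are mean ± SD from three independent experiments on different days, analysed by Mann-Whitney U test versus CLP only.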

## PEG5K-KSLW: KSLW mono-PEGylated at the N-terminal amine with monomethoxy PEG-ALD, MW 5,000 Da ({mPEG 5 kDa}-KKVVFWVKFK)
[1]
  In vivo half-life relative to that of KSLW: > 10 fold
DLS assay
  Percentage polydispersity (%Pd), DLS: 23.3%
DLS assay; filtered 0.22 μm, three repeats with 10 subruns
  Average hydrodynamic diameter (DLS): 4.2 nm
[2]
  Decrease of bacterial colony count in the blood: 90%
  Decrease of bacterial colony count in the peritoneal fluid: 70%
